From ChEMBL document CHEMBL1137539, “Synthesis and in vitro evaluation of 5-arylidene-3-hydroxyalkyl-2-phenylimino-4-thiazolidinones with antidegenerative activity on human chondrocyte cultures” (Bioorg Med Chem, 2007) come the findings set out here.

SMILES strings stand for the structures. Activity calls are given as the source filed them. The calls are words filed in the database; no cut-off is given here.

For data set [1], the species on record is Homo sapiens. Put plainly: Inhibition of IL1-beta induced glycosaminoglycans depletion in human articular chondrocytes 10 ug/ml to 100 ug/ml. Type of data set: functional, cell-based. The method, boiled down: (§1)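 Cartilage from femoral neck fracture patients was digested enzymatically to give chondrocytes. After 24 h the cells received compound at 10, 50 and 100 µg/mL together with IL-1β at 10 ng/mL. Total GAGs released into the medium were measured at 120 h and expressed as µg/mL, mean with SEM.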

Data set [2] in a line: Toxicity in human articular chondrocytes assessed as reduction of tetrazolium salt metabolism after 120 hrs by MTT assay. Type of data set: cell-based. In a few lines:
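Enzymatically isolated human articular chondrocytes were treated with compound (10, 50, 100 µg/mL) plus IL-1β (10 ng/mL). Viability was measured at 120 h by MTT cleavage by mitochondrial dehydrogenases and read as absorbance, mean with SEM.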

The species entered for data set [3] is Homo sapiens. Put plainly: Inhibition of IL1-beta induced nitrite production in human articular chondrocytes at 10 ug/ml after 120 hrs. Type of data set: functional, cell-based.
The species entered for data set [4] is Homo sapiens. Put plainly: Inhibition of IL1-beta induced nitrite production in human articular chondrocytes at 50 ug/ml after 120 hrs. Format: functional, cell-based.
For data set [5], the species on record is Homo sapiens. Put plainly: Inhibition of IL1-beta induced nitrite production in human articular chondrocytes at 100 ug/ml after 120 hrs. Type of data set: functional, cell-based.
The species entered for data set [6] is Homo sapiens. Put plainly: Inhibition of IL1-beta induced PGE2 production in human articular chondrocytes at 10 ug/ml to 100 ug/ml. Format: functional, cell-based. In a few lines: (§2)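 Human articular chondrocytes came from cartilage taken at femoral neck fracture surgery and were isolated by enzymatic digestion. After 24 h in culture they were exposed to compound (10, 50, 100 µg/mL) with IL-1β (10 ng/mL). Supernatant was collected at 120 h and PGE2 was quantified by enzyme immunoassay (detection limit 1 pg/mL). Values are means with SEM.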

Data set [7] can be described thus: Inhibition of IL1-beta induced glycosaminoglycans depletion in human articular chondrocytes at 100 ug/ml. Format: functional. In a few lines:
as §1

Data set [8] can be described thus: Inhibition of IL1-beta induced PGE2 production in human articular chondrocytes at 100 ug/ml. Format: functional. In a few lines:
as §2

Data set [9] is described as follows: Inhibition of IL1-beta induced MMP3 secretion in human articular chondrocytes at 100 ug/ml. Type of data set: functional. In a few lines:
(§3)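 Chondrocytes were isolated from human articular cartilage taken at femoral neck fracture surgery, by sequential hyaluronidase, pronase and collagenase digestion, then cultured. After 24 h they were treated with test compound (10, 50 and 100 µg/mL) plus IL-1β (10 ng/mL). Supernatants were collected at 120 h and MMP-3 was measured by ELISA (detection limit 1 ng/mL). Values are means with SEM.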

For data set [10], the species on record is Homo sapiens. Put plainly: Inhibition of IL1-beta induced MMP3 secretion in human articular chondrocytes at 10 ug/ml to 100 ug/ml. Format: functional, cell-based. In a few lines: as §3

For the compound `CS(=O)(=O)c1ccc(/C=C2\S/C(=N\c3ccccc3)N(CCO)C2=O)cc1`, the result in data set [1], in data set [3], in data set [4], in [5] and in data set [6] was Active. Further, the Activity result in data set [2] was “Non-toxic”.
Regarding `CSc1ccc(/C=C2\S/C(=N\c3ccccc3)N(CCCO)C2=O)cc1`, the result in data set [1], in data set [3], in [4], in data set [5] and in data set [6] was Active. For the same compound, the Activity entry in data set [2] is on record as “Non-toxic”.
For the compound `CSc1ccc(/C=C2\S/C(=N\c3ccccc3)N(CCO)C2=O)cc1`, the Activity result in [2] is “Non-toxic”; in data set [7], 339000 ng/mL. The result in [3], in [4], in data set [5] and in data set [6] was Active.
Take `O=C1/C(=C/c2ccc(Cl)cc2)S/C(=N\c2ccccc2)N1CCCO`: the outcome in data set [1], in [3], in data set [4], in data set [5] and in [6] was Active. For the same compound, the Activity result in data set [2] is given as “Non-toxic”.
Take `COc1ccc(/C=C2\S/C(=N\c3ccccc3)N(CCO)C2=O)cc1`: the result in data set [1], in [3], in data set [4], in [5] and in data set [6] was Active. For the same compound, the Activity entry in data set [2] is listed as “Non-toxic”.
Turning to `CS(=O)(=O)c1ccc(/C=C2\S/C(=N\c3ccccc3)N(CCCO)C2=O)cc1`, the outcome in data set [1], in data set [3], in [4] and in [5] was Active. In addition, the figures for the Activity result in [2] and in data set [8] were “Non-toxic” and 53.22 ng/mL, respectively.
In turn, `COc1ccc2c(c1)c(CC(=O)O)c(C)n2C(=O)c1ccc(Cl)cc1` [INDOMETHACIN] registered an Activity in data set [9] of 62.64 ng/mL.
As for `CCCN1C(=O)/C(=C/c2cccc(OC)c2)S/C1=N\c1ccccc1`, the result in data set [3], in data set [4], in data set [5] and in data set [6] was Active.
With `COc1cccc(/C=C2\S/C(=N\c3ccccc3)N(CCO)C2=O)c1`, the outcome in data set [1], in data set [3], in data set [4], in data set [5] and in data set [6] was Active. For the same compound, the Activity entry in data set [2] is reported as “Non-toxic”.
`O=C1/C(=C/c2ccc(Cl)cc2)S/C(=N\c2ccccc2)N1CCO`: the outcome in data set [1], in [3], in data set [4], in data set [5] and in [6] was Active. Also, the Activity entry in [2] is listed as “Non-toxic”.
On to `COc1cccc(/C=C2\S/C(=N\c3ccccc3)N(CCCO)C2=O)c1`, for which the outcome in data set [1], in data set [3], in [4], in data set [5] and in [6] was Active. Besides, the Activity entry in [2] is recorded as “Non-toxic”.
As to `COc1ccc(/C=C2\S/C(=N\c3ccccc3)N(CCCO)C2=O)cc1`, the result in data set [1], in [3], in [4], in [5], in data set [10] and in data set [6] was Active. The Activity result in data set [2] was “Non-toxic”.
